4 molecules from publication PMC7415964 (The Journal of Biological Chemistry, 2021) can be followed below.

Where a SMILES comes first, the peptide text is derived from it. The star is where a group is joined. FITC = O=C1OC2(c3ccc(O)cc3Oc3cc(O)ccc32)c2ccc(NC(=S)*)cc21

Data set [1] deals with EVA1(P672_(22-32)) hybrid protein (not stated | Rhipicephalus pulchellus). The data set is described as follows: BLI.
Another data set concerns CCL18. In words: Fluorescence polarization assay, CCL18. The settings on record: BK1.1FITC 50 nM, chemokine 1 μM, compared with negative control CXCL1. Type of data set: binding. The essentials:
(§1)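 Polarization read with FITC filters, gain set at 35 mP on a peptide-only well, and converted to anisotropy, A = 2P/(3 − P). CXCL1 negative control. Two technical, three biological replicates. One-way ANOVA with Sidak's correction.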

The next data set concerns CCL7. The data set is described as follows: Fluorescence polarization assay, CCL7. The format is binding. The settings on record: BK1.1FITC 50 nM, chemokine 1 μM, compared with negative control CXCL1. The essentials:
as §1

The target in a further data set is T1, CCL8 (Homo sapiens, UniProt P80075).
T1 sequence (P80075 24-99): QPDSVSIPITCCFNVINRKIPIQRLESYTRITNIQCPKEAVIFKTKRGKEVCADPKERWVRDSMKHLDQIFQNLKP
The data set is described as follows: Fluorescence polarization assay, CCL8. Type of data set: binding. The settings on record: fluorescent peptide 50 nM, CCL8 1 μM, 30 min, compared with scrambled control. The essentials: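 Polarization read with FITC filters, gain set to 35 mP on a peptide-only well, and converted to anisotropy A = 2P/(3 − P). Two technical × three biological replicates. Scrambled FITC peptide as negative control; one-way ANOVA with Sidak's correction.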

For a further data set, the target named is human CCL8-647 (human) (UniProt P80075). The data set is described as follows: flow cytometry on cells.
The target in another data set is human CCL2-647 (human) (UniProt P13500). In words: flow cytometry on cells.
human CCL2-647 (human), sequence (P13500 24-99): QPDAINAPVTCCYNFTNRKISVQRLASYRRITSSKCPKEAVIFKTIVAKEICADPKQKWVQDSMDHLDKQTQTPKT
Data set [2] has as its target C–C motif chemokine ligand 8 (CCL8) (human) (UniProt P80075).
In data set [3] the target is T2, C–C motif chemokine ligand 8 (CCL8) (human), P80075.
T2 chain: T1 sequence (P80075 24-99)
In words: native MS. As to conditions: remark: other sources report otherwise.

In a further data set the test system is P672–CCL8 complex. The data set is described as follows: Hydrogen–deuterium exchange MS of the P672–CCL8 complex. The settings on record: complex versus free CCL8; 5 s, 30 s, 5 min, 60 min; triplicate.

Turning to “C–C motif chemokine ligand 8 (CCL8) (from UniProt P80075 24-99)”, in data set [1], the equilibrium dissociation constant (Kd) stood at 490 nM.

On to `CC(C)[C@H](NC(=O)[C@@H]1CCCN1C(=O)[C@H](CCCCN)NC(=O)[C@H](Cc1ccccc1)NC(=O)[C@H](Cc1ccccc1)NC(=O)[C@H](CC(=O)O)NC(=O)[C@H](CCC(=O)O)NC(=O)[C@H](Cc1ccc(O)cc1)NC(=O)[C@H](CC(=O)O)NC(=O)[C@H](CCC(=O)O)NC(=O)[C@H](CC(=O)O)NC(=O)[C@H](CCC(=O)O)NC(=S)Nc1ccc2c(c1)C(=O)OC21c2ccc(O)cc2Oc2cc(O)ccc21)C(=O)N[C@H](C(=O)N[C@@H](C)C(=O)N[C@@H](Cc1ccc(O)cc1)C(=O)N[C@@H](Cc1ccccc1)C(N)=O)[C@@H](C)O` [BK1.1FITC] ({FITC}-EDEDYEDFFKPVTAYF-NH2), for which, in the data set on CCL18, the “change in anisotropy with CCL18” value is “significant increases in anisotropy”. For the same molecule, the “change in anisotropy with CCL7” value in the data set with CCL7 was “significant increases in anisotropy”. Further, at CCL8, the “change in anisotropy upon incubation with CCL8” value is reported as “displayed an increase in anisotropy”.

As to evasin EVA-P672 (natural protein), the IC50 in the data set with human CCL8-647 (human) and with human CCL2-647 (human) was 21 nM throughout. The molecule further displayed an IC50 of inhibition of CCL8-induced THP-1 cell migration in [2] of 2.6 nM.

B1: C–C motif chemokine ligand 8 (CCL8), P80075 24-99 (ligand)
chain: T1 sequence (P80075 24-99)
For the molecule B1, the stoichiometry N in data set [3] was 2. The “% relative deuterium uptake (%D), CCL8 Arg18–Ser27” value in the data set on P672–CCL8 complex is on record as −6 to −18%.
